Active and inactive are the calls of the source.
Columns and labels:
Cannabinoid receptor [1] = molecular target: T1, Cannabinoid receptor (Rattus norvegicus, UniProt Q9QZN9+P20272); format: cell membranes, Wistar, Brain, Membranes
Cannabinoid receptor [2] = molecular target: T1, Cannabinoid receptor; test: Displacement of [3H]JWH-018 from CB1R/CB2R in Wistar rat brain membranes after 60 mins by liquid scintillation analysis; format: cell membranes
Rattus norvegicus [3] = test: Effect on nociception of the contralateral paw in rat model of sodium iodoacetate-induced osteoarthritis paw withdrawal threshold in late phase at 20 ug administered as intrathecal injection measured after 60 to 90 mins by Von Frey test (reference value: 43 +/- 3.4 g); format: organism-based; conditions: in vivo, icv_or_intrathecal
[4] = molecular target: Mu-type opioid receptor (Rattus norvegicus) (UniProt P33535); test: Agonist activity at MOR in Wistar rat brain membranes at 10 uM in presence of naloxone after 60 mins by [35S]-GTPgammaS binding assay relative to control; format: functional, cell membranes
Procedure, shortened: (§1)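 Rat brain membranes (30 µg protein/tube) incubated 60 min at 30 °C with 0.05 nM [35S]GTPγS and ligand at 10^-10–10^-5 M. Buffer: 50 mM Tris-HCl pH 7.4 with 30 µM GDP, 100 mM NaCl, 3 mM MgCl2, 1 mM EGTA. Nonspecific binding taken with 10 µM GTPγS; basal set as 100%. Filtration and scintillation counting; n≥3.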

[5] = molecular target: Cannabinoid receptor 1 (Rattus norvegicus) (UniProt P20272); test: Agonist activity at CB1R in Wistar rat brain membranes at 10 uM in presence of rimonabant after 60 mins by [35S]-GTPgammaS binding assay relative to control; format: functional, cell membranes
Procedure, shortened: as §1, with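 “EGTA. […]” for “EGTA.”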

Cannabinoid receptor 1 = Cannabinoid receptor 1 (Rattus norvegicus, UniProt P20272); test: Agonist activity at CB1R in Wistar rat brain membranes in presence of rimonabant after 60 mins by [35S]-GTPgammaS binding assay; format: functional, cell membranes
Procedure, shortened: as §1, with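 “EGTA. […]” for “EGTA.”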

Mu-type opioid receptor [6] = molecular target: T2, Mu-type opioid receptor (Rattus norvegicus, UniProt P33535); test: Displacement of [3H]DAMGO from MOR in Wistar rat brain membranes after 60 mins by liquid scintillation analysis; format: cell membranes
Rattus norvegicus [7] = test: Effect on nociception of the contralateral paw in rat model of sodium iodoacetate-induced osteoarthritis paw withdrawal threshold in early phase at 20 ug administered as intrathecal injection measured up to 45 mins by Von Frey test (reference value: 44 +/- 2.4 g); format: organism-based; conditions: in vivo, icv_or_intrathecal, 0.75 h
Rattus norvegicus [8] = test: Antiallodynic activity in sodium iodoacetate-induced rat model of osteoarthritis assessed as increase in maximum effect in early phase at 20 ug administered as intrathecal injection measured up to 45 mins by Von Frey test; format: functional, organism-based
[9] = molecular target: Kappa-type opioid receptor (Cavia porcellus, UniProt P41144); format: cell membranes, Brain, Membranes
Rattus norvegicus [10] = species on record: Rattus norvegicus; test: Agonist activity at MOR/CB1R/CB2R in Wistar rat brain membranes after 60 mins by [35S]-GTPgammaS binding assay relative to control; format: cell membranes
Procedure, shortened: as §1, with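 “EGTA. […]” for “EGTA.”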

Mu-type opioid receptor [11] = molecular target: T2, Mu-type opioid receptor; test: Agonist activity at MOR in Wistar rat brain membranes in presence of naloxone after 60 mins by [35S]-GTPgammaS binding assay; format: functional, cell membranes
Procedure, shortened: as §1

Cannabinoid receptor 2 = molecular target: T3, Cannabinoid receptor 2 (Rattus norvegicus, UniProt Q9QZN9); test: Agonist activity at CB2R in Wistar rat brain membranes in presence of AM630 after 60 mins by [35S]-GTPgammaS binding assay; format: functional, cell membranes
T3 sequence (Q9QZN9 whole entry): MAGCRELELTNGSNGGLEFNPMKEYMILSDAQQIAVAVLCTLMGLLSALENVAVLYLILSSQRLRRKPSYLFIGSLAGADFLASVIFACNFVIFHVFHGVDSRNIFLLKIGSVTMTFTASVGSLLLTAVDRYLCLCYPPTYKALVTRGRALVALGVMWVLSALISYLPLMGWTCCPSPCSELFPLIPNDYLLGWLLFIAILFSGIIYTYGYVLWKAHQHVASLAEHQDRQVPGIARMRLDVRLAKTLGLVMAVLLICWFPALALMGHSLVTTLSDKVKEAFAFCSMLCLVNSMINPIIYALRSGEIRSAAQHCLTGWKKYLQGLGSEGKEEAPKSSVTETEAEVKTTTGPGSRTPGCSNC
Procedure, shortened: as §1, with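 “EGTA. […]” for “EGTA.”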

[12] = molecular target: Delta-type opioid receptor (Rattus norvegicus, UniProt P33533); test: Displacement of [3H]Ile5,6-deltorphin-2 from DOR in Wistar rat brain membranes after 60 mins by liquid scintillation analysis; format: cell membranes
[13] = molecular target: T4, Cannabinoid receptor 2 (Rattus norvegicus) (UniProt Q9QZN9); test: Agonist activity at CB2R in Wistar rat brain membranes at 10 uM in presence of AM630 after 60 mins by [35S]-GTPgammaS binding assay relative to control; format: functional, cell membranes
T4 sequence (whole entry): T3 sequence (Q9QZN9 whole entry)
Procedure, shortened: as §1, with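 “EGTA. […]” for “EGTA.”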

Rattus norvegicus [14] = species on record: Rattus norvegicus; conditions: Wistar, Brain, Membranes, at 10 µM
Rattus norvegicus [15] = species on record: Rattus norvegicus; test: Agonist activity at MOR/CB1R/CB2R in Wistar rat brain membranes at 10 uM in presence of naloxone,rimonabant and AM630 after 60 mins by [35S]-GTPgammaS binding assay relative to control; format: cell membranes
Procedure, shortened: as §1, with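 “EGTA. […]” for “EGTA.”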

[16] = Agonist activity at MOR/CB1R/CB2R receptor in Wistar rat brain membranes after 60 mins by [35S]-GTPgammaS binding assay; format: cell membranes
Mus musculus = test: Antinociceptive activity in CD-1 mouse assessed as increase in thermal latency at 10 mg/kg, iv after 15 to 120 mins by hot plate technique; format: functional, organism-based
Procedure, shortened: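 Male CD-1 mice (25 g) given 10 mg/kg i.v. in 10 mL/kg; vehicle saline with 5% DMSO. Hot plate held at 55.0 °C. Latency to paw lick or jump, cut-off 60 s, read at 15–120 min. Baseline is the mean of three pre-test readings. Data given as %MPE; n=6/group.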

Rattus norvegicus [17] = test: Effect on nociception of the contralateral paw in rat model of sodium iodoacetate-induced osteoarthritis assessed as paw withdrawal threshold in late phase at 7 ug administered as intrathecal injection measured after 60 to 90 mins by Von Frey test (reference value: 43 +/- 3.4 g); format: ADME, organism-based; conditions: in vivo, icv_or_intrathecal
Rattus norvegicus [18] = test: Antiallodynic activity in sodium iodoacetate-induced rat model of osteoarthritis assessed as increase in maximum effect in early phase at 7 ug administered as intrathecal injection measured up to 45 mins by Von Frey test; format: functional, organism-based
Mu-type opioid receptor [19] = molecular target: T2, Mu-type opioid receptor; test: Agonist activity at MOR in Wistar rat brain membranes after 60 mins by [35S]-GTPgammaS binding assay; format: functional, cell membranes
Rattus norvegicus [20] = test: Effect on nociception of the contralateral paw in rat model of sodium iodoacetate-induced osteoarthritis assessed as paw withdrawal threshold in early phase at 7 ug administered as intrathecal injection measured up to 45 mins by Von Frey test (reference value: 44 +/- 2.4 g); format: ADME, organism-based; conditions: in vivo, icv_or_intrathecal, 0.75 h
[21] = molecular target: T5, Cannabinoid receptor (Rattus norvegicus) (UniProt Q9QZN9+P20272); test: Displacement of [3H]JWH-018 from CB1R/CB2R in Wistar rat brain membranes assessed as maximum efficacy at 10 uM by liquid scintillation analysis; format: cell membranes
Procedure, shortened: (§2)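 Whole rat brain membranes (cerebellum removed; 0.3–0.5 mg/mL protein) in 50 mM Tris-HCl pH 7.4 with 2.5 mM EGTA, 5 mM MgCl2 and 0.5 mg/mL fatty-acid-free BSA, 30 °C. Kinetics used 0.6 nM [3H]JWH-018: association over 0–90 min, dissociation started with 10 µM JWH-018 after 60 min. Saturation over 0.5–35 nM. Competitors at 10^-11–10^-5 M, 60 min. Nonspecific binding with 10 µM JWH-018. Filtration onto PEI-soaked GF/B filters; n≥3.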

Cannabinoid receptor [22] = molecular target: T1, Cannabinoid receptor; test: Displacement of [3H]JWH-018 from CB1R/CB2R in Wistar rat brain membranes assessed as dissociation constant by liquid scintillation analysis; format: cell membranes
Procedure, shortened: as §2

[23] = molecular target: T5, Cannabinoid receptor (Rattus norvegicus); test: Displacement of [3H]JWH-018 from CB1R/CB2R in Wistar rat brain membranes assessed as specific binding at 10 uM up to 90 mins by liquid scintillation analysis relative to control; format: cell membranes
Procedure, shortened: as §2

[24] = molecular target: T5, Cannabinoid receptor (Rattus norvegicus); test: Agonist activity at CB1R/CB2R in Wistar rat brain membranes after 60 mins by [35S]-GTPgammaS binding assay relative to control; format: functional, cell membranes
Procedure, shortened: as §1, with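 “EGTA. […]” for “EGTA.”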

[25] = molecular target: T5, Cannabinoid receptor (Rattus norvegicus); test: Displacement of [3H]JWH-018 from CB1R/CB2R in Wistar rat brain membranes at 10 uM by liquid scintillation analysis relative to control; format: cell membranes
Procedure, shortened: as §2

Cannabinoid receptor [26] = molecular target: T1, Cannabinoid receptor; test: Agonist activity at CB1R/CB2R in Wistar rat brain membranes after 60 mins by [35S]-GTPgammaS binding assay; format: functional, cell membranes
Procedure, shortened: as §1, with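 “EGTA. […]” for “EGTA.”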

[27] = molecular target: T5, Cannabinoid receptor (Rattus norvegicus); test: Displacement of [3H]JWH-018 from CB1R/CB2R in Wistar rat brain membranes assessed as pseudo-first order rate constant at 10 uM up to 90 mins by liquid scintillation analysis; format: cell membranes
Procedure, shortened: as §2

Cannabinoid receptor [28] = molecular target: T1, Cannabinoid receptor; test: (§3) Displacement of [3H]JWH-018 from CB1R/CB2R in Wistar rat brain membranes assessed as dissociation rate constant at 10 uM by liquid scintillation analysis; format: cell membranes
Procedure, shortened: as §2

[29] = molecular target: T5, Cannabinoid receptor (Rattus norvegicus); test: as §3; format: cell membranes
Procedure, shortened: as §2

Rattus norvegicus [30] = test: Antiallodynic activity in sodium iodoacetate-induced rat model of osteoarthritis assessed as reduction in maximum effect in late phase at 20 ug administered as intrathecal injection measured up to 60 to 90 mins by Von Frey test; format: functional, organism-based

T5 sequence (P20272 whole entry, looked up, one chain of several): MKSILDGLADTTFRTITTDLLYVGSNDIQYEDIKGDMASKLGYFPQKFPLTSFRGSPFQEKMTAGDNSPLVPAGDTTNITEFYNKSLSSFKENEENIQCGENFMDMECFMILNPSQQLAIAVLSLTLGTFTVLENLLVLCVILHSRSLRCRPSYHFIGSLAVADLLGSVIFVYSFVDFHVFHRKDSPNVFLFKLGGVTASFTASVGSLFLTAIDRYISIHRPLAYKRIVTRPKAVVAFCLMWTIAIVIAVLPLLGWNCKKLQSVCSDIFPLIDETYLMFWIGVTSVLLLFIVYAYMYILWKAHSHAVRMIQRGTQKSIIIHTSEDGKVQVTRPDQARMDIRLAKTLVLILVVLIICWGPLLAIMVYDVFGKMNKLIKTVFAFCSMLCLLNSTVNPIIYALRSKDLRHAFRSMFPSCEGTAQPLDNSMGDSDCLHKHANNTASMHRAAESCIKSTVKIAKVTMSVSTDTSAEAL
T2 sequence (P33535 whole entry): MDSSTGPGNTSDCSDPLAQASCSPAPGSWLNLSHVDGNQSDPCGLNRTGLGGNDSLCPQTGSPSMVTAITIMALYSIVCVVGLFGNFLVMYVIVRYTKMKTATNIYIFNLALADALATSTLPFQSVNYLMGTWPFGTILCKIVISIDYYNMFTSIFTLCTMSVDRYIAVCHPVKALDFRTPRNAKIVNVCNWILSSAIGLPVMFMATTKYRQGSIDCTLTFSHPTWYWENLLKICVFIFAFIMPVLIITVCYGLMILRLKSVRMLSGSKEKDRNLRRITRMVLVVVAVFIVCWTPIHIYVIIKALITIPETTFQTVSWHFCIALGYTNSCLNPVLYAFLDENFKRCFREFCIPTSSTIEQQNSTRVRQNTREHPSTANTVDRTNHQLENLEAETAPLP
Kappa-type opioid receptor, sequence (P41144 whole entry): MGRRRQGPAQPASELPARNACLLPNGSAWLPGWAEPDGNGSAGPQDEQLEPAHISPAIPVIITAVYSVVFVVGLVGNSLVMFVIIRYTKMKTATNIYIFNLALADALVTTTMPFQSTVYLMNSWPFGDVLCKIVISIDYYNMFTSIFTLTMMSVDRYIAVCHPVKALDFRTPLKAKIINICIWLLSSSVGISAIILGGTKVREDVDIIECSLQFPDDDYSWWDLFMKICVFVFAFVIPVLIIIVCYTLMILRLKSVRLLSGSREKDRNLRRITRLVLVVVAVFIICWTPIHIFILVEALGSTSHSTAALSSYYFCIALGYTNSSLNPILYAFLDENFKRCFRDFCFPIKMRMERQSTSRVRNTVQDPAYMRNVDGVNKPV
Delta-type opioid receptor, sequence (P33533 whole entry): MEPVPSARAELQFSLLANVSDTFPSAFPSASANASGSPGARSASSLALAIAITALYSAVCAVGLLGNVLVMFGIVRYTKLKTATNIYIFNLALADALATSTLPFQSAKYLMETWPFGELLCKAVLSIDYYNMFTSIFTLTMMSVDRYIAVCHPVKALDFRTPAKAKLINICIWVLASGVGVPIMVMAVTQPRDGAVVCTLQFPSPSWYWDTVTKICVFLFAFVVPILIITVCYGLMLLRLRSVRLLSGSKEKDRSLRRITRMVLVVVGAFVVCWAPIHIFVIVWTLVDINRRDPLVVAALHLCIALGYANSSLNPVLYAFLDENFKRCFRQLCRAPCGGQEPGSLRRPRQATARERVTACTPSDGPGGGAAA
Cannabinoid receptor 1 (Rattus norvegicus), sequence (P20272 whole entry): as the sequence (P20272 whole entry, looked up, one chain of several) above
Cannabinoid receptor 1, sequence (P20272 whole entry): as the sequence (P20272 whole entry, looked up, one chain of several) above
Mu-type opioid receptor (Rattus norvegicus), sequence (P33535 whole entry): as the sequence (P33535 whole entry) above

Row | SMILES | Ki (Cannabinoid receptor [1]) [nM] | Ki (Cannabinoid receptor [2]) [nM] | Activity (Rattus norvegicus [3]) [g] | Ki (Mu-type opioid receptor [6]) [nM] | Activity (Rattus norvegicus [7]) [g] | Activity (Rattus norvegicus [8]) | Ki [9] [nM] | Ki [12] [nM] | Emax (Rattus norvegicus [14]) [%] | EC50 [16] [nM] | further results
1 | COc1ccc2c3c1O[C@H]1/C(=N\OCC(=O)NCCCCCCNC(=O)CCCCCn4cc(C(=O)c5cccc6ccccc56)c5ccccc54)CC[C@@]4(O)[C@@H](C2)N(C)CC[C@]314 | 12 | 34 | 47 | 18 | 42 | Active | 172 | 263 | 147 | 215 | Emax [4]: 112%; Emax [5]: 139%; EC50 (Cannabinoid receptor 1): 452 nM; Emax (Rattus norvegicus [10]): 146%; EC50 (Mu-type opioid receptor [11]): 397 nM; EC50 (Cannabinoid receptor 2): 340 nM; Emax [13]: 122%; Emax (Rattus norvegicus [15]): 100%; Activity (Mus musculus): Active
2 | C[C@@H](NC(=O)[C@@H](N)Cc1ccc(O)cc1)C(=O)NCC(=O)N[C@@H](Cc1ccccc1)C(N)=O | > 10000 | > 10000 |  | 0.8 |  |  | 173 |  | 157 | 191 | Activity (Rattus norvegicus [17]): 40 g; Activity (Rattus norvegicus [18]): Active; EC50 (Mu-type opioid receptor [19]): 154 nM; Activity (Rattus norvegicus [20]): 43 g
3 | CCCCCn1cc(C(=O)c2cccc3ccccc23)c2ccccc21 | 2.9 | 3.4 | 42 | > 10000 | 41 | Active | > 10000 | > 10000 | 163 | 69 | Emax [21]: 1120 fmol/mg; Kd (Cannabinoid receptor [22]): 3.4 nM; Activity [23]: 65%; Emax [24]: 167%; Activity [25]: 60%; EC50 (Cannabinoid receptor [26]): 36 nM; K [27]: 0.124 min⁻¹; Kd(app) (Cannabinoid receptor [28]): 6.5 nM; Kdiss [29]: 0.00175 s⁻¹
4 | COc1ccc2c3c1O[C@H]1C(=O)CC[C@@]4(O)[C@@H](C2)N(C)CC[C@]314 [OXYCODONE] |  |  | 40 |  | 43 | Active |  |  |  |  | Activity (Rattus norvegicus [30]): Active

From ChEMBL document CHEMBL4359826, “Preparation of bivalent agonists for targeting the mu opioid and cannabinoid receptors” (Eur J Med Chem, 2019)
